Compound activity (PubChem)
zfTRPN1 agonist = activates the zebrafish TRPN1 channel | HEK293 zebrafish TRPN1-YFP, Fluo-8 calcium fluorescence; 100% = response to 87 µM carbachol | 0.18% of 220,000 active | AID 1424 | activation, % at 3 µM;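 active = activation above its plate's cutoff, the mean activation of test wells on that plate plus 3 SD, cut at about 19% in these data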;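 note: 0% = DMSO alone and 100% = 87 µM carbachol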
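Assay system: Zebrafish TRPN1-YFP in HEK293 cells | Incubation: Dye loading 1 h at 37 °C, then 30 min room temperature | Measured by: Kinetic Fluo-8 fluorescence, ex 470-495, em 515-575 nm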
CRFR2-BP antag = antagonists of CRF-binding protein/CRF-R2 receptor complex; inhibition, % at 11.8 µM; AID 588475; HEK293 CRF-R2/CRF-BP, CRF-induced calcium fluorescence; 0.59% of 350,000 active;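 active = inhibition of the ligand-induced calcium signal above about 50% at the single tested concentration, limit read from the data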
TRPML3 agonist = activates the human TRPML3 channel; activation, % at 3 µM; 0.29% of 220,000 active; HEK293 TRPML3-YFP, Fluo-8 calcium fluorescence; 100% = the carbachol control signal; AID 1448;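 active = activation above its plate's cutoff, the mean activation of the plate's test wells plus 3 SD, cut at about 12% in these data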;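 note: 0% = DMSO only wells and 100% = carbachol wells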
Target sequence (Q8TDD5 whole entry, looked up): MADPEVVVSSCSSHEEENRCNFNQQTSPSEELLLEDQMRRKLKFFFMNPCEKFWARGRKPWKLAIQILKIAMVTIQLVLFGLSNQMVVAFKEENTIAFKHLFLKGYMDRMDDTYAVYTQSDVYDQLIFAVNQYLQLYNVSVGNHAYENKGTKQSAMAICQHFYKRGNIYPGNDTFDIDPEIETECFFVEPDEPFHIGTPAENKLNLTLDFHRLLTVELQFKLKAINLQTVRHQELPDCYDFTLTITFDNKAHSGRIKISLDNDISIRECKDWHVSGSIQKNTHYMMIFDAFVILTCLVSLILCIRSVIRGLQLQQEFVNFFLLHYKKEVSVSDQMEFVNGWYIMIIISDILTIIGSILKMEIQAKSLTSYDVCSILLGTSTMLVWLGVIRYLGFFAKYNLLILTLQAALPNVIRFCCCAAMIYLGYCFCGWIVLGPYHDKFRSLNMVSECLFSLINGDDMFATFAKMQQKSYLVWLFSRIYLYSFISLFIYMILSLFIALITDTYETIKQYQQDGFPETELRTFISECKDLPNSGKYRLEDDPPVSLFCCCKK
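Material: TRPML3-YFP stable HEK293 cells | Dosing: One concentration, 3 µM nominal, 0.3% DMSO | Timing: 125 s total fluorescence read per well | Technique: Fluo-8 calcium dye fluorescence, ex 470-495, em 515-575 nm | Measure: Percent activation from peak-to-basal fluorescence ratio, scaled between DMSO and carbachol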
CRFR2-BP ag = CRF-BP/CRF-R2 complex agonism; activation, % at 13.2 µM; HEK293 CRF-R2/CRF-BP, calcium dye fluorescence (FLIPR); percent of saturating CRF peptide response; AID 588473; 0.46% of 350,000 active;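 active = activation of at least 50%, plus an integration ratio under a set limit after plate pattern correction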;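 note: plate controls were neutral control wells without compound for no effect and CRF at EC100 for full effect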
GPR7 antagonist = human neuropeptides B/W receptor 1 antagonism; GPR7-expressing cells, fluorescence antagonist assay; inhibition, % at 4.4 µM; 1.1% of 290,000 active; in the data active = inhibition above about 16%, passing the limit was not always enough;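 note: cells stimulated with the agonist NPW; 0% = agonist with vehicle and 100% = vehicle without agonist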
The depositor's hits bear a star. A selection: hits, their analogues and other compounds. The true share with any hit is near 2%.

How did CN1CCN(/N=C/c2nc(-c3cccc([N+](=O)[O-])c3)n3ccccc23)CC1 do in these assays?
zfTRPN1 agonist: -1; CRFR2-BP antag: 5; TRPML3 agonist: 1; CRFR2-BP ag: 94*; GPR7 antagonist: 2

How did CC(NC(=O)c1ccccc1F)c1nnc(SCC(=O)NC2=NCCS2)n1C (configuration not stated) do in these assays?
CRFR2-BP antag: 2; CRFR2-BP ag: -1; GPR7 antagonist: 3

What do the screens show for `NC(=O)N/N=C/c1ccc(-c2ccc([N+](=O)[O-])cc2)o1`?
zfTRPN1 agonist: 1; CRFR2-BP antag: -16; TRPML3 agonist: 0; CRFR2-BP ag: 0; GPR7 antagonist: -13

Results for O=C(NCc1csc(-c2cccs2)n1)c1ccccc1 ?
zfTRPN1 agonist: 1; CRFR2-BP antag: 77*; TRPML3 agonist: -1; CRFR2-BP ag: 0; GPR7 antagonist: 4

What do the screens show for `CCN(CC)c1ccc2c(-c3ccc(S(=O)(=O)O)cc3S(=O)(=O)[O-])c3ccc(=[N+](CC)CC)cc-3oc2c1`?
CRFR2-BP antag: -33; CRFR2-BP ag: 55*; GPR7 antagonist: 70*

What do the screens show for `O=C(Cc1c(O)c2ccccc2[nH]c1=O)OC1CCCCC1`?
zfTRPN1 agonist: 1; CRFR2-BP antag: 67*; TRPML3 agonist: 1; CRFR2-BP ag: -2; GPR7 antagonist: 0

What do the screens show for `CCN(CC)S(=O)(=O)c1cc(C(=O)n2cccn2)c(Cl)cc1Cl`?
zfTRPN1 agonist: 1; CRFR2-BP antag: 8; TRPML3 agonist: 0; CRFR2-BP ag: 0; GPR7 antagonist: 19*

What do the screens show for `CC(C)[C@H](NS(=O)(=O)c1ccc2c(c1)OCCO2)C(=O)OCC(=O)Nc1ccccc1Cl`?
zfTRPN1 agonist: -1; CRFR2-BP antag: -18; TRPML3 agonist: 1; CRFR2-BP ag: -2; GPR7 antagonist: -3

Results for N#C/C(=C/c1ccc(N2CCOCC2)o1)c1nc2ccccc2[nH]1 ?
zfTRPN1 agonist: 2; CRFR2-BP antag: -99; TRPML3 agonist: 1; CRFR2-BP ag: 128*; GPR7 antagonist: -16

Results for COc1ccc(CNC(=O)COC(=O)c2ccc(C)c(S(=O)(=O)N3CCOCC3)c2)cc1 ?
CRFR2-BP antag: 2; CRFR2-BP ag: 0

Results for CCOC(=O)c1c(NC(=O)COC(=O)c2cccnc2OCC)sc(C(=O)N(CC)CC)c1C ?
CRFR2-BP antag: 6; CRFR2-BP ag: 0

Results for COc1cc(S(=O)(=O)Nc2ccc(C)cc2)ccc1N=Cc1c(C)c(C#N)c(=O)n(C)c1O ?
zfTRPN1 agonist: -2; CRFR2-BP antag: -102; TRPML3 agonist: 1; CRFR2-BP ag: 80*; GPR7 antagonist: -4

Results for Cc1ccccc1OC(=O)c1cccc(S(=O)(=O)N2CCN(C)CC2)c1 ?
CRFR2-BP antag: 10; CRFR2-BP ag: -2

Results for CCOC(=O)/C(=C\c1ccccc1)C(=O)c1cc(C(C)=O)c(Nc2ccccc2)s1 ?
zfTRPN1 agonist: -1; CRFR2-BP antag: -56; TRPML3 agonist: 0; CRFR2-BP ag: 7; GPR7 antagonist: 4

What do the screens show for `CCN1C(=O)/C(=C/C=C2\N(CC)c3cc(S(=O)(=O)N(C)C)ccc3N2c2ccccc2)SC1=S`?
zfTRPN1 agonist: 22*; CRFR2-BP antag: -52; TRPML3 agonist: 6; CRFR2-BP ag: 73*; GPR7 antagonist: -3

Results for CCN(CC)c1ccc(/C=C/C(=O)C2C(=O)C=C(C)OC2=O)cc1 (configuration not stated) ?
zfTRPN1 agonist: 35*; CRFR2-BP antag: -476; TRPML3 agonist: 16*; CRFR2-BP ag: 377*; GPR7 antagonist: 3

How did COc1ccc(SCC(=O)Nc2ccccc2Cl)cc1 do in these assays?
zfTRPN1 agonist: -3; CRFR2-BP antag: 80*; TRPML3 agonist: 0; CRFR2-BP ag: 0; GPR7 antagonist: -8

What do the screens show for `COC(=O)c1c(C)[nH]c(C(=O)OC(C)C(=O)NC2CCCCC2C)c1C` (configuration not stated)?
CRFR2-BP antag: 19; CRFR2-BP ag: 0

How did O=c1c(/C=C(\O)c2ccc(F)cc2)nc2ccccc2n1-c1ccccc1 do in these assays?
zfTRPN1 agonist: -1; CRFR2-BP antag: -118; TRPML3 agonist: 0; CRFR2-BP ag: 163*; GPR7 antagonist: 5

What do the screens show for `O=C(NCc1ccccc1)c1ccc2nnsc2c1`?
zfTRPN1 agonist: -1; CRFR2-BP antag: -2; TRPML3 agonist: 0; CRFR2-BP ag: -2; GPR7 antagonist: -4

How did Cc1cc2c3c(c1)C(C)(c1ccccc1)CC(C)(C)N3C(=O)C21C(C#N)=C(N)OC2=C1C(=O)CC(C)(C)C2 (configuration not stated) do in these assays?
zfTRPN1 agonist: 0; CRFR2-BP antag: 20; TRPML3 agonist: 0; CRFR2-BP ag: -3; GPR7 antagonist: -4
